Measurements reported in ChEMBL document CHEMBL1134852, “A new class of potent nonpeptide luteinizing hormone-releasing hormone (LHRH) antagonists: design and synthesis of 2-phenylimidazo[1,2-a]pyrimidin-5-ones” (Bioorg Med Chem Lett, 2002).
pIC50: −log10 of the molar value.

Target: T1, Gonadotropin-releasing hormone receptor (Homo sapiens, UniProt P30968)
T1 sequence (P30968 whole entry): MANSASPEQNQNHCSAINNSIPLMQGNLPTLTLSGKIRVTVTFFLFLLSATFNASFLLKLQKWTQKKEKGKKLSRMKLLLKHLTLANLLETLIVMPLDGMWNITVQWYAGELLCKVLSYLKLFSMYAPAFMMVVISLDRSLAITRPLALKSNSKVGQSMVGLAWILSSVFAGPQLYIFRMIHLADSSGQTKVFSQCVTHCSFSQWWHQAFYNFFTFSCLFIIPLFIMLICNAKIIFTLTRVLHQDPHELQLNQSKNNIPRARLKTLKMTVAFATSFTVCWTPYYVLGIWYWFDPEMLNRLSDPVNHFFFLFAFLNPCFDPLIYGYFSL
Test: In vitro inhibition of specific [125I]leuprorelin binding to the cloned human LHRH receptor expressed in chinese hamster ovary cells
Format: cell-based, CHO
Summary of the method: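 Membranes from CHO cells expressing the receptor (0.2 mg/mL) incubated with [125I][Tyr5]leuprorelin (0.12–0.15 nM) and varied test compound, 60 min at 25 °C, Tris 25 mM/EDTA/0.1% BSA/protease inhibitors buffer, pH 7.5. Stopped with ice-cold buffer, filtered on PEI-coated glass fibre, radioactivity counted. Nonspecific binding with […] unlabeled leuprorelin; IC50 from pseudo-Hill fit.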

Row | SMILES | pIC50
1 | C=CC(=O)Nc1ccc(-c2nc3n(Cc4c(F)cccc4F)cc(C(=O)OCC)c(=O)n3c2CN(C)Cc2ccccc2)cc1 | 8.52
2 | CCNC(=O)Nc1ccc(-c2nc3n(Cc4c(F)cccc4F)cc(C(=O)OC(C)C)c(=O)n3c2CN(C)Cc2ccccc2)cc1 | 9.52
3 | CCOC(=O)c1cn(Cc2c(F)cccc2F)c2nc(-c3ccc(NC(=O)CC)cc3)c(CN(C)Cc3ccccc3)n2c1=O | 8.00
4 | CONC(=O)Nc1ccc(-c2nc3n(Cc4c(F)cccc4F)cc(C(=O)OC(C)C)c(=O)n3c2CN(C)Cc2ccccc2)cc1 | 9.40

The next lines start with the values.

Row | pIC50 | SMILES
5 | 7.70 | CCOC(=O)c1cn(Cc2c(F)cccc2F)c2nc(-c3ccc(NC(=O)c4ccccc4)cc3)c(CN(C)Cc3ccccc3)n2c1=O
6 | 9.15 | CCOC(=O)c1cn(Cc2c(F)cccc2F)c2nc(-c3ccc(NC(=O)NOC)cc3)c(CN(C)Cc3ccccc3)n2c1=O
7 | 8.52 | CCOC(=O)c1cn(Cc2c(F)cccc2F)c2nc(-c3ccc(NC(=O)c4ccoc4)cc3)c(CN(C)Cc3ccccc3)n2c1=O
8 | 8.15 | CCOC(=O)c1cn(Cc2c(F)cccc2F)c2nc(-c3ccc(NC(=O)c4ccsc4)cc3)c(CN(C)Cc3ccccc3)n2c1=O
9 | 7.52 | CCOC(=O)c1cn(Cc2c(F)cccc2F)c2nc(-c3ccc(NC(=O)C(C)C)cc3)c(CN(C)Cc3ccccc3)n2c1=O
10 | 8.30 | CCOC(=O)c1cn(Cc2c(F)cccc2F)c2nc(-c3ccc(NC(=O)C4CC4)cc3)c(CN(C)Cc3ccccc3)n2c1=O
